# Bioassay records from PubChem BioAssay.
# Rows were chosen to be rich in hits. Some 3.5% of all compounds tested hit in one or more screens of this group.
# MrgX1 PAM = allosterically activates human MrgX1 receptor signaling. Q96LB2. MrgX1-HEK293, Fluo-4 calcium flux, FDSS; stronger effect = higher value. B-score at 10 µM. 310,000 compounds, 0.63% hits;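 active = plate-corrected calcium response at least 3 library SD above typical, normal starting fluorescence, not activating the receptor alone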;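 also: compound read alongside a low EC10 to EC30 dose of BAM8-22 agonist; peak minus trough fluorescence over baseline measured at the second addition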
# Target sequence (Q96LB2 whole entry, looked up): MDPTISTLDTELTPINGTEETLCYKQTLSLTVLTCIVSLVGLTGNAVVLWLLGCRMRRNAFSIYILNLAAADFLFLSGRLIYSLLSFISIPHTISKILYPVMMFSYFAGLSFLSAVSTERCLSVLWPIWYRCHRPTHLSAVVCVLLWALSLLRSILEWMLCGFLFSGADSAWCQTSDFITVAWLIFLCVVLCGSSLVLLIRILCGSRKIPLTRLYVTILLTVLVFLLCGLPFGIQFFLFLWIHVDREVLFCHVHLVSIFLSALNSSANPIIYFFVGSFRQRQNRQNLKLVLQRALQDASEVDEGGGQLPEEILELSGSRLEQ
# RGS4 act = RGS4 potentiation or activation; B-score at 10 µM; HEK293 M3R/inducible RGS4, carbachol calcium flux Fluo4; stronger effect = lower value; 310,000 compounds, 0.92% hits;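 active = B-score of the integrated calcium signal more than 4 SD below the library mean, with starting fluorescence not abnormally high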;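 also: negative B-score means reduced calcium response which marks RGS4 activation or potentiation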
#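 Test system: HEK293 cells with stable M3R and inducible RGS4; also added: carbachol at ECmax as muscarinic agonist stimulus; schedule: dye loading 30 min 37 °C, buffer rest 30 min RT; technique: kinetic calcium fluorescence imaging with Fluo4-AM dye, 2 µM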
# RGS4 block = inhibitors of human RGS4 | HEK293 M3R/RGS4 inducible, Fluo-4 calcium flux; stronger effect = higher value; triggered by carbachol at its EC20 | B-score at 10 µM | P49798 | 310,000 compounds, 0.45% hits | AID 463165;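 active = B-score, a plate-corrected calcium signal, over three deviations above library mean, with baseline fluorescence within five deviations of library mean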;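 also: RGS4 expression induced by doxycycline in cells with stable M3 receptor; B-score is computed from the integrated fluorescence ratio over baseline after carbachol; higher B-score means a larger calcium signal and so more RGS4 inhibition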
# MrgX1 agonist = agonists of human MrgX1 receptor; Q96LB2; MrgX1-HEK293 cells, Fluo-4 calcium fluorescence, agonist mode; stronger effect = higher value; 310,000 compounds, 0.44% hits; B-score at 10 µM;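 active = calcium response B-score plate-corrected fluorescence ratio at least 3 library SD, with starting fluorescence B-score inside 5 SD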
#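 Test system: HEK293 cells stably expressing human MrgX1 receptor; Input: fifteen thousand cells per well; Dosing: compound delivered in addition one of three; Schedule: overnight seeding, then 1 h dark dye loading; Technique: Fluo-4 NW calcium fluorescence; Measure: B-scored fluorescence response ratio; Controls: positive and negative controls per plate.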
# MrgX1 antag = antagonists of human MrgX1 receptor; Q96LB2; MRGX1-HEK293 calcium flux, Fluo-4, BAM8-22 antagonism; stronger effect = lower value; B-score at 10 µM; 310,000 compounds, 1.3% hits;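 active = calcium-response B-score plate-corrected more than 3 library SD below zero, starting fluorescence within 5 deviations, no agonist response on first addition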;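 also: peak minus trough fluorescence over baseline after final BAM8-22 challenge near maximal dose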
# Starred values were filed as active, the others as inactive; i = inactive.
SMILES,MrgX1 PAM,RGS4 act,RGS4 block,MrgX1 agonist,MrgX1 antag
Cc1c(CCOC(=O)CC23CC4CC(CC(C4)C2)C3)sc[n+]1Cc1ccccc1,i,-7.7*,i,i,i
O=C(OCC(=O)c1ccc(Cl)s1)c1cnccn1,i,i,i,i,i
CCOc1ccc(-c2cc(N3C(=O)Nc4ccccc4N3O)n[nH]2)cc1,i,i,i,i,-6.7*
CC1(C)C(=O)OC(c2cccn2-c2ccc([N+](=O)[O-])cc2)C(C)(C)C1=O (stereo unspecified),i,i,i,i,-5*
CCOC(=O)c1cc2c(=O)n3ccccc3nc2n(Cc2ccco2)c1=NC(=O)c1cccc(OC)c1,i,-7.4*,i,i,-5.8*
COc1ccc(CC(=O)Nc2ccccc2-c2ccccc2)cc1OC,i,i,i,i,i
Nn1c(COc2ccc(Cl)cc2)nc2ccccc2c1=O,i,i,i,i,i
CCOc1cccc2cc(-c3nnc(NCc4ccco4)s3)c(=O)oc12,i,i,i,i,-4.8*
O=C(/C=C/c1ccc([N+](=O)[O-])cc1)NCCN1C(=O)S/C(=C\c2ccc(F)cc2)C1=O,i,i,i,i,i
O=C(O)Cn1cc(/C=c2/sc3nc4ccccc4n3c2=O)c2ccccc21,i,i,i,27*,i
CC(C)(C)c1ccc(SCCc2cccnc2)cc1,i,i,i,i,i
O=C(CC1(O)C(=O)Nc2ccccc21)c1cccc(Br)c1 (stereo unspecified),i,i,i,i,i
O=C(NNC(=S)NC(=O)c1cccs1)c1ccc(O)cc1,i,i,i,i,i
COc1ccc(OC)c(N(CC(=O)Nc2ccccc2F)S(=O)(=O)c2ccccc2)c1,i,i,i,i,i
Cc1ccc2c(C(=O)CCl)c(C)[nH]c2c1,8.2*,i,i,i,i
CCSc1nnc(NC(=O)COc2ccccc2[N+](=O)[O-])s1,8.6*,i,i,i,i
O=c1c2ccccc2nc(/C=C/c2cc(Br)ccc2O)n1CCO,i,i,i,i,i
COC(=O)C1=C(C)N(Cc2ccco2)C(=O)/C1=C\c1ccc([N+](=O)[O-])cc1,i,i,i,28*,i
Cc1ccc(N2C3=C(C(=O)CC(C)(C)C3)C(c3cn(C)nc3C)C3=C2CC(C)(C)CC3=O)cc1,i,i,i,i,-6.6*
O=C1CCCc2nc(N3CCN(C(c4ccccc4)c4ccccc4)CC3)ncc21,i,-7*,i,i,i
CC(C)(C)c1ccc(C(=O)N2CCC(C(=O)NC3CC3)CC2)cc1,i,i,i,i,i
O=C(COc1ccc(S(=O)(=O)NC2CCCCC2)cc1)NCc1cccnc1,i,i,i,i,i
CCN(C(=O)Cn1nc(C)c([N+](=O)[O-])c1C)C1CCS(=O)(=O)C1 (stereo unspecified),i,i,i,i,i
Cc1ccc2nc(/C(C#N)=C/c3ccc(-c4ccccc4C(=O)O)o3)[nH]c2c1,i,i,i,33*,i
Oc1ccccc1C1CC(c2cccs2)=NC(c2ccc(Cl)cc2)N1 (stereo unspecified),7.4*,i,i,i,i
SMILES,MrgX1 PAM,RGS4 act,RGS4 block,MrgX1 agonist,MrgX1 antag
COc1cc(/C=N/NC(=O)c2cn(-c3cccc(C)n3)cn2)ccc1O,i,i,i,i,i
COc1ccccc1P(=O)(c1ccccc1)c1ccc([N+](=O)[O-])cc1 (stereo unspecified),i,i,i,i,i
c1ccc(C(c2ccccc2)c2noc(CN3CCN(C4CCCC4)CC3)n2)cc1,i,i,i,i,i
O=C1CCC(C(=O)N2CCN(c3ccccc3)CC2)CN1CC1CCCCC1 (stereo unspecified),i,i,i,i,i
C#CCOCCOCCOCCNc1nc(N2CCN(C(=O)[C@H](C)n3cc(CCCN=C(N)N)nn3)CC2)nc(N2CCN(C(=O)[C@H](C)n3cc(CCCN=C(N)N)nn3)CC2)n1,8.4*,i,i,i,i
CCc1cc(C(=O)OCC(=O)N2CCC(c3ccccc3)=N2)sc1C,i,-7.2*,i,i,i
CC(C)OCCCNC(=O)NC(=O)c1ccc(Cl)cc1,i,i,i,i,i
